Test results reported in ChEMBL document CHEMBL1134070, “Ring-Constrained (N)-methanocarba nucleosides as adenosine receptor agonists: independent 5'-uronamide and 2'-deoxy modifications” (Bioorg Med Chem Lett, 2001).

Columns and labels:
[1] = molecular target: Adenosine receptor A2a (Rattus norvegicus) (UniProt P30543); assay: Displacement of [3H]-CGS- 21680 from A2A receptors (rA2A) in rat striatal membranes at 100 uM; format: cell membranes; settings: Membrane
Method in brief: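 Rat striatal membranes; percent displacement of specific [3H]CGS 21680 binding at A2A receptors measured at a single 100 μM test concentration.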

Adenosine receptor A1 [2] = molecular target: T1, Adenosine receptor A1 (Homo sapiens, UniProt P30542); assay: Agonist efficacy as effective concentration to stimulate binding of [35S]GTP-gamma-S, at human Adenosine A1 receptor; format: functional
T1 sequence (P30542 whole entry): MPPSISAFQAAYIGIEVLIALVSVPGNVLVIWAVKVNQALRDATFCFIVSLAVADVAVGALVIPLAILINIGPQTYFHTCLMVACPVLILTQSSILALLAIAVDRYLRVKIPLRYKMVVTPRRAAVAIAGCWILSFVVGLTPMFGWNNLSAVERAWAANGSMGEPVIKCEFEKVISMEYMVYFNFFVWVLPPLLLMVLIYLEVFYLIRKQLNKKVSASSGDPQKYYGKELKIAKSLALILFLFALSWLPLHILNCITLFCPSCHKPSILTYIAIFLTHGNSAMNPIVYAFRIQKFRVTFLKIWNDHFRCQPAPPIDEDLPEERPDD
Method in brief: (§1)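 Functional agonist assay: stimulation of [35S]GTP-γ-S binding following activation of the human A1 receptor. EC50 and percent efficacy reported as mean±value.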

[3] = molecular target: T2, Adenosine receptor A1 (Homo sapiens) (UniProt P30542); assay: Efficacy to stimulate binding of [35S]GTP-gamma-S, at human Adenosine A1 receptor; format: functional; method in brief: as §1
T2 sequence (whole entry): T1 sequence (P30542 whole entry)

Adenosine receptor A2a [4] = molecular target: T3, Adenosine receptor A2a (Rattus norvegicus, UniProt P30543); assay: Ability to displace specific radioligand [3H]-CGS- 21680 binding at A2A receptors (rA2A) in rat brain membrane; format: cell membranes
Method in brief: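 Rat striatal membranes; competition against specific [3H]CGS 21680 binding at A2A receptors.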

Adenosine receptor A3 [5] = molecular target: T4, Adenosine receptor A3 (Homo sapiens, UniProt P0DMS8); assay: Ability to displace specific radioligand [125I]AB-MECA binding at human Adenosine A3 receptor expressed in CHO cells; format: cell-based
T4 sequence (P0DMS8 whole entry): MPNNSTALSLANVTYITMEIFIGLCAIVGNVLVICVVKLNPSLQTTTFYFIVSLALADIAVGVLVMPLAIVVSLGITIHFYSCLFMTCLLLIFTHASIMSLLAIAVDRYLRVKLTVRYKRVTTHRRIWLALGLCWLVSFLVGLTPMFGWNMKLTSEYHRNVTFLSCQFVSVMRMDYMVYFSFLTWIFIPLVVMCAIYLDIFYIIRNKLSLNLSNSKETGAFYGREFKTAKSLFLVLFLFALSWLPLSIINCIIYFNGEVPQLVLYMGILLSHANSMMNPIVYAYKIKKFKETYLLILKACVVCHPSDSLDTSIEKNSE

Adenosine receptor A1 [6] = molecular target: T5, Adenosine receptor A1 (Rattus norvegicus, UniProt P25099); assay: Ability to displace specific radioligand [3H]R-PIA binding at Adenosine A1 receptor in rat brain membrane; format: cell membranes
T5 sequence (P25099 whole entry): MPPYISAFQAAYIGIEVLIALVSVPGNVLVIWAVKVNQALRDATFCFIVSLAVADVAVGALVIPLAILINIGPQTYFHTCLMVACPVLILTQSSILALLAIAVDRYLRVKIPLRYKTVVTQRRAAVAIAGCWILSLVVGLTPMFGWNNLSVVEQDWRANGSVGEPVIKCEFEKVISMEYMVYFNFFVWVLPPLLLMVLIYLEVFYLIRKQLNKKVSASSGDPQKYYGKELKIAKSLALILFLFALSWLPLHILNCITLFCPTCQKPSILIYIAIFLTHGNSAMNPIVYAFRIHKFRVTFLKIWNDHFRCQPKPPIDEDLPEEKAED
Method in brief: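 Rat brain membranes; competition against specific [3H]R-PIA binding at A1 receptors.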

Adenosine receptor A3 [7] = molecular target: T4, Adenosine receptor A3; assay: Agonist efficacy as effective concentration to stimulate binding of [35S]GTP-gamma-S, by activation of human A3AR receptor; format: functional
[8] = molecular target: Adenosine receptor A2a (Rattus norvegicus) (UniProt P30543); assay: Displacement of [3H]-CGS- 21680 from A2A receptors (rA2A) in rat striatal membranes at 10 uM; format: cell membranes; settings: Membrane
Method in brief: (§2)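 Rat striatal membranes; percent displacement of specific [3H]CGS 21680 binding at A2A receptors measured at a single 10 μM test concentration.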

Adenosine receptor A2a [9] = molecular target: T3, Adenosine receptor A2a; assay: Displacement of [3H]-CGS- 21680 from Adenosine A2A receptor in rat brain membrane; format: cell membranes
Adenosine receptor A1 [10] = molecular target: T1, Adenosine receptor A1; assay: Agonist efficacy as effective concentration to stimulate binding of [35S]GTP-gamma-S, at human A1 adenosine receptor; format: functional
Method in brief: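 Functional agonist assay measuring agonist-stimulated [35S]GTP-γ-S binding through activation of the human A1AR. Potency was reported as EC50 together with percent efficacy, each as mean ± error.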

[11] = molecular target: Adenosine receptor A2a (Rattus norvegicus) (UniProt P30543); assay: Displacement of [3H]-CGS- 21680 from Adenosine A2A receptor in rat striatal membranes at 10 uM; format: cell membranes; settings: Membrane; method in brief: as §2

T3 sequence (P30543 whole entry): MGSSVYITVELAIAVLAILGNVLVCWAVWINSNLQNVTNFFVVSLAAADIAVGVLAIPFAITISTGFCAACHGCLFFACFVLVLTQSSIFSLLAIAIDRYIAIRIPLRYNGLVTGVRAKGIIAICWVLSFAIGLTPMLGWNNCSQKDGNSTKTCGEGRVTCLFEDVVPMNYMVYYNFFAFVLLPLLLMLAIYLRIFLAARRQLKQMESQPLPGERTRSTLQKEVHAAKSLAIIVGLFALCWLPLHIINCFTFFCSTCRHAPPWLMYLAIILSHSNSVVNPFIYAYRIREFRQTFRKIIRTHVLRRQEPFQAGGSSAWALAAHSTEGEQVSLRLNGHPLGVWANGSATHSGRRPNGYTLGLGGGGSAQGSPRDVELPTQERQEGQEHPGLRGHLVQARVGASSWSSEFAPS
Chain of Adenosine receptor A2a (Rattus norvegicus) (P30543 whole entry): as above

Ki (Adenosine receptor A2a [4])	Ki (Adenosine receptor A3 [5])	Ki (Adenosine receptor A1 [6])	Structure (SMILES)	also measured
25400 nM	912 nM	8730 nM	OC[C@@]12C[C@@H]1[C@@H](n1cnc3c(NCc4cccc(I)c4)nc(Cl)nc31)C[C@@H]2O	–
–	22.5 nM	884 nM	CNc1nc(Cl)nc2c1ncn2[C@H]1[C@H](O)[C@H](O)[C@]2(CO)C[C@H]12	Displacement [11]: < 10%
1660 nM	–	83.9 nM	CNC(=O)[C@@]12C[C@@H]1[C@@H](n1cnc3c(NCc4cccc(I)c4)nc(Cl)nc31)[C@H](O)[C@@H]2O	–

Second part, the compound before the results:

Structure (SMILES)	Ki (Adenosine receptor A2a [4])	Ki (Adenosine receptor A3 [5])	Ki (Adenosine receptor A1 [6])	also measured
OC[C@@]12C[C@@H]1[C@@H](n1cnc3c(NC4CCCC4)nc(Cl)nc31)C[C@@H]2O	–	–	–	Displacement [1]: 45%; EC50 (Adenosine receptor A1 [2]): 2280 nM; Efficacy [3]: 40%
CNC(=O)[C@@]12C[C@@H]1[C@@H](n1cnc3c(NCc4cccc(I)c4)ncnc31)[C@H](O)[C@@H]2O	548 nM	2.39 nM	52.7 nM	EC50 (Adenosine receptor A3 [7]): 6.8 nM
CNC(=O)[C@@]12C[C@@H]1[C@@H](n1cnc3c(NC)nc(Cl)nc31)[C@H](O)[C@@H]2O	–	6.19 nM	805 nM	Displacement [8]: < 10%; EC50 (Adenosine receptor A3 [7]): 25.5 nM
CCNC(=O)[C@@]12C[C@@H]1[C@@H](n1cnc3c(N)ncnc31)[C@H](O)[C@@H]2O	–	–	–	Ki (Adenosine receptor A2a [9]): 100 nM
OC[C@@]12C[C@@H]1[C@@H](n1cnc3c(NC4CCCC4)ncnc31)C[C@@H]2O	–	2880 nM	5110 nM	Displacement [1]: 15%; EC50 (Adenosine receptor A1 [10]): 2890 nM; Efficacy [3]: 30%
CNc1ncnc2c1ncn2[C@H]1[C@H](O)[C@H](O)[C@]2(CO)C[C@H]12	–	–	–	Displacement [11]: < 10%
Nc1nc(Cl)nc2c1ncn2[C@H]1[C@H](O)[C@H](O)[C@]2(CO)C[C@H]12	–	84.7 nM	273 nM	–
